Experimental data reported in ChEMBL document CHEMBL1144101, “Secobatzellines A and B, two new enzyme inhibitors from a deep-water Caribbean sponge of the genus Batzella” (J Nat Prod, 1999).
In brackets after ≈: the same amount, converted by molar mass.

Experiments:
[1] = tested on: P388; assay: Cytotoxicity against mouse P388 cells; type: functional, cell-based
[2] = tested on: A549; assay: Cytotoxicity against human A549 cells; type: functional, cell-based
[3] = target: T1, Caspase-3 (Homo sapiens, UniProt P42574); assay: Inhibition of peptidase activity of CPP32
T1 sequence (P42574 whole entry): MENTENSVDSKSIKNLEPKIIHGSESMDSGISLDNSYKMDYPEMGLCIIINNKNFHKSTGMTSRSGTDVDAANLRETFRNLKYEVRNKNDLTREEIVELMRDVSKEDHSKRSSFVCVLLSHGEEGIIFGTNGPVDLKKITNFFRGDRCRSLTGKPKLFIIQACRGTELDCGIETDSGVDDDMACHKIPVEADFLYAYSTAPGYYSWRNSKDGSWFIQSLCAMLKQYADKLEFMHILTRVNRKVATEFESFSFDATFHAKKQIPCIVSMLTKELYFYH

[4] = Inhibition of bovine phosphatase activity of calcineurin by microtitre method; design: species or system Bos taurus
In short: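 Bovine calcineurin assayed together with bovine calmodulin, using p-nitrophenyl phosphate as the phosphatase substrate.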

IC50 [3] | IC50 [4] | Structure (SMILES) | IC50 [1] | IC50 [2]
2.35 µM |  | CC(=O)OCC(OC(C)=O)c1c[nH]c2c1C(=N)C(Cl)=C(N)C2=O (configuration not stated) [SECOBATZELLINE A DIACETATE] | 0.01 µg/mL | 0.12 µg/mL
 | 0.55 µg/mL (≈ 2.15 µM) | N=C1C(Cl)=C(N)C(=O)c2[nH]cc(C(O)CO)c21 (configuration not stated) [SECOBATZELLINE A] | 0.06 µg/mL (≈ 0.235 µM) | 0.04 µg/mL (≈ 0.156 µM)
25.8 µM |  | CC(=O)OCC(OC(C)=O)c1c[nH]c2c1C(=O)C(Cl)=C(N)C2=O (configuration not stated) [SECOBATZELLINE B DIACETATE] | 3.83 µg/mL | 4.68 µg/mL
 | 2.21 µg/mL (≈ 8.61 µM) | NC1=C(Cl)C(=O)c2c(C(O)CO)c[nH]c2C1=O (configuration not stated) [SECOBATZELLINE B] | 1.22 µg/mL (≈ 4.75 µM) | 2.86 µg/mL (≈ 11.1 µM)
